Test results reported in ChEMBL document CHEMBL1143088, “Non-acidic pyrazole EP1 receptor antagonists with in vivo analgesic efficacy” (Bioorg Med Chem Lett, 2008).

Tests used:
[1] = target: T1, Prostaglandin E2 receptor EP1 subtype (Homo sapiens, UniProt P34995); test: Displacement of [3H]PGE2 from human PGE2-EP1 receptor expressed in CHO-K1 cells; format: cell-based
T1 sequence (P34995 whole entry): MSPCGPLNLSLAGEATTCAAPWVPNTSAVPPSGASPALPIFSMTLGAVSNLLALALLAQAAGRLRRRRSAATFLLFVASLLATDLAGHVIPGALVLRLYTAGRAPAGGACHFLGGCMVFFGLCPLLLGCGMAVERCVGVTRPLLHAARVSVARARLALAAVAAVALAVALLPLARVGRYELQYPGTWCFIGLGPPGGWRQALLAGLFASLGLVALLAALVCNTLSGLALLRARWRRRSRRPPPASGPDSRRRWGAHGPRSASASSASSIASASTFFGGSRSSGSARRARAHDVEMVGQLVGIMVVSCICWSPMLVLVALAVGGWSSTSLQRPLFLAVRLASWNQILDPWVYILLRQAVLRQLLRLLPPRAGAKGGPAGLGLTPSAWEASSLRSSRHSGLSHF

[2] = Distribution coefficient, logD at pH 7.4; format: physicochemical; conditions: octanol/water
Method in brief: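 Distribution coefficient between n-octanol and water buffered to pH 7.4; log10 of ratio of equilibrium concentrations of all species.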

[3] = Clearance in blood in rat at 10 mL/h/kg, iv; format: ADME, organism-based; conditions: whole blood
Method in brief: (§1)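 Male rats (n = 1 per compound) dosed iv at 10 mL/h/kg over 1 h via femoral vein cannula, target 1 mg free compound/kg, formulated at 0.1 mg/mL in 0.9% saline with 2% DMSO and 10–20% Kleptose (some with a molar equivalent NaOH), filtered before dosing.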

[4] = Volume of distribution at steady state in rat at 10 mL/h/kg, iv; format: ADME, organism-based; conditions: in vivo, read-out: Vdss; method in brief: as §1
[5] = Half life in rat at 10 mL/h/kg, iv; format: ADME, organism-based; conditions: in vivo; method in brief: as §1

Row | Compound | IC50 [1] [nM] | logD [2] | clearance [3] [mL/min/kg] | Vd [4] [L/kg] | half-life [5] [h]
1 | Cc1cc(NC(=O)OCc2ccccn2)nn1Cc1cc(Cl)ccc1OCc1ccccc1 | 79.4 | 3.1 | 98 | 3 | –
2 | Cc1cc(NC(=O)CC(C)(C)C)nn1Cc1cc(Cl)ccc1OCc1ccccc1 | 10 | > 3.7 | – | – | –
3 | Cc1cc(NC(=O)C2CCCC2)nn1Cc1cc(Cl)ccc1OCc1ccccc1 | 15.8 | 3.5 | – | – | –
4 | Cc1cc(NC(=O)C(C)C)nn1Cc1cc(Cl)ccc1OCc1ccccc1 | 25.1 | > 3.7 | – | – | –
5 | Cc1cc(C(=O)NCc2cccnc2)nn1Cc1cc(Cl)ccc1OCc1ccccc1 | 50.1 | > 3.7 | – | – | –
6 | Cc1cc(C(=O)NCc2ccccn2)nn1Cc1cc(Cl)ccc1OCc1ccccc1 | 25.1 | > 3.7 | 68 | 3.6 | 1.3
7 | Cc1cc(NC(=O)C(F)(F)c2ccccc2)nn1Cc1cc(Cl)ccc1OCc1ccccc1 | 39.8 | > 3.7 | – | – | –
8 | Cc1cc(NC(=O)C(C)(C)c2ccccc2)nn1Cc1cc(Cl)ccc1OCc1ccccc1 | 63.1 | > 3.7 | – | – | –
9 | Cc1cc(C(=O)Nc2cccc(F)c2)nn1Cc1cc(Cl)ccc1OCc1ccccc1 | 200 | 2.8 | – | – | –
10 | Cc1cc(NC(=O)OCc2ccccc2)nn1Cc1cc(Cl)ccc1OCc1ccccc1 | 79.4 | 3.1 | – | – | –
11 | Cc1cc(NC(=O)c2ccccc2)nn1Cc1cc(Cl)ccc1OCc1ccccc1 | 15.8 | > 3.7 | 50 | – | –
12 | O=C(Nc1ccn(Cc2cc(Cl)ccc2OCc2ccccc2)n1)c1ccccc1 | 251 | – | – | – | –
13 | Cc1cc(NC(=O)OC2CCOCC2)nn1Cc1cc(Cl)ccc1OCC(C)C | 63.1 | 3.4 | – | – | –
14 | Cc1cc(NC(=O)OC(C)(C)C(F)(F)F)nn1Cc1cc(Cl)ccc1OCC(C)C | 50.1 | 3.5 | – | – | –
15 | Cc1cc(C(=O)NN2CCCCC2)nn1Cc1cc(Cl)ccc1OCC(C)C | 200 | 3.3 | – | – | –
16 | Cc1cc(NC(=O)OCC(C)C)nn1Cc1cc(Cl)ccc1OCc1ccccc1 | 25.1 | 3.3 | 124 | 3.9 | –
17 | Cc1cc(C(=O)Nc2ccc(F)cc2)nn1Cc1cc(Cl)ccc1OCc1ccccc1 | 79.4 | 3 | – | – | –
18 | Cc1cc(NC(=O)C2CCCO2)nn1Cc1cc(Cl)ccc1OCc1ccccc1 (stereo not given) | 39.8 | > 3.7 | – | – | –
19 | Cc1cc(C(=O)NCc2ccncc2)nn1Cc1cc(Cl)ccc1OCc1ccccc1 | 79.4 | > 3.7 | – | – | –
20 | Cc1cc(C(N)=O)nn1Cc1cc(Cl)ccc1OCC(C)C | 126 | 3.1 | – | – | –
21 | Cc1cc(C(=O)O)nn1Cc1cc(Cl)ccc1OCc1ccccc1 | 10 | 1 | – | – | –
22 | Cc1cc(NC(=O)Cc2ccccc2)nn1Cc1cc(Cl)ccc1OCc1ccccc1 | 12.6 | > 3.7 | 59 | 7.5 | 2.9
23 | Cc1cc(NC(=O)Cc2ccccn2)nn1Cc1cc(Cl)ccc1OCc1ccccc1 | 20 | > 3.7 | – | – | –
24 | Cc1cc(C(=O)NCc2ccccc2)nn1Cc1cc(Cl)ccc1OCc1ccccc1 | 39.8 | > 3.7 | 75 | 9.3 | 4.6
25 | Cc1cc(C(=O)Nc2ccccn2)nn1Cc1cc(Cl)ccc1OCc1ccccc1 | 126 | > 3.7 | – | – | –
26 | Cc1cc(NC(=O)Cc2cccnc2)nn1Cc1cc(Cl)ccc1OCc1ccccc1 | 39.8 | > 3.7 | – | – | –

Row | Compound | IC50 [1] [nM] | logD [2] | clearance [3] [mL/min/kg] | Vd [4] [L/kg] | half-life [5] [h]
27 | O=C(Cc1ccccc1)Nc1ccn(Cc2cc(Cl)ccc2OCc2ccccc2)n1 | 158 | – | – | – | –
28 | Cc1cc(C(=O)NC(C)C)nn1Cc1cc(Cl)ccc1OCc1ccccc1 | 126 | > 3.7 | – | – | –
29 | CNC(=O)c1cc(C)n(Cc2cc(Cl)ccc2OCc2ccccc2)n1 | 100 | > 3.7 | – | – | –
30 | Cc1cc(NC(=O)OC(C)C)nn1Cc1cc(Cl)ccc1OCC(C)C | 50.1 | > 3.7 | – | – | –
31 | Cc1cc(C(=O)O)nn1Cc1cc(Br)ccc1OCc1ccccc1 | – | 1.2 | – | – | –
32 | Cc1cc(NC(=O)C2CCCCC2)nn1Cc1cc(Cl)ccc1OCC(C)C | 31.6 | > 3.7 | 68 | 3.5 | 1.7
33 | CCOC(=O)Nc1cc(C)n(Cc2cc(Cl)ccc2OCc2ccccc2)n1 | 79.4 | > 3.7 | – | – | –
34 | Cc1cc(NC(=O)C2CCCC2)nn1Cc1cc(Cl)ccc1OCC(C)C | 25.1 | > 3.7 | – | – | –
35 | COC(=O)Nc1cc(C)n(Cc2cc(Cl)ccc2OCc2ccccc2)n1 | 200 | > 3.7 | – | – | –
36 | Cc1ccc(-c2cc(Cl)ccc2OCc2ccccc2)n1-c1cccc(C(=O)O)c1 | – | 2.5 | – | – | –
37 | Cc1cc(C(=O)NN2CCOCC2)nn1Cc1cc(Cl)ccc1OCC(C)C | 251 | 3.1 | – | – | –
38 | O=C(Cc1ccccn1)Nc1ccn(Cc2cc(Cl)ccc2OCc2ccccc2)n1 | 398 | – | – | – | –
39 | CC(=O)Nc1cc(C)n(Cc2cc(Cl)ccc2OCc2ccccc2)n1 | 316 | > 3.7 | – | – | –
40 | Cc1cc(NC(=O)OC(C)(C)C)nn1Cc1cc(Cl)ccc1OCC(C)C | 31.6 | > 3.7 | – | – | –
41 | Cc1cc(NC(=O)C(F)(F)c2ccccn2)nn1Cc1cc(Cl)ccc1OCc1ccccc1 | 25.1 | 3.1 | – | – | –
42 | Cc1cc(NC(=O)C2CCOCC2)nn1Cc1cc(Cl)ccc1OCc1ccccc1 | 63.1 | > 3.7 | 55 | 3.3 | 1
43 | Cc1cc(NC(=O)C2CCOC2)nn1Cc1cc(Cl)ccc1OCc1ccccc1 (stereo not given) | 39.8 | > 3.7 | – | – | –
44 | Cc1cc(NC(=O)c2c(F)cccc2F)nn1Cc1cc(Cl)ccc1OCc1ccccc1 | 12.6 | > 3.7 | – | – | –
45 | Cc1cc(NC(=O)CC2CCCCC2)nn1Cc1cc(Cl)ccc1OCc1ccccc1 | 6.31 | 3.2 | – | – | –
46 | Cc1cc(NC(=O)Cc2ccncc2)nn1Cc1cc(Cl)ccc1OCc1ccccc1 | 50.1 | > 3.7 | – | – | –
47 | Cc1cc(C(=O)Nc2ccccc2)nn1Cc1cc(Cl)ccc1OCc1ccccc1 | 39.8 | > 3.7 | – | – | –
48 | Cc1cc(C(=O)Nc2c(F)cccc2F)nn1Cc1cc(Cl)ccc1OCc1ccccc1 | 10 | 3.7 | – | – | –
49 | Cc1cc(NC(=O)O[C@H]2CCOC2)nn1Cc1cc(Cl)ccc1OCc1ccccc1 | 79.4 | 2.7 | 86 | 3.7 | 0.8
50 | Cc1cc(C(N)=O)nn1Cc1cc(Cl)ccc1OCc1ccccc1 | 126 | 3.7 | – | – | –
51 | Cc1cc(NC(=O)C(C)(C)c2ccccn2)nn1Cc1cc(Cl)ccc1OCc1ccccc1 | 15.8 | > 3.7 | – | – | –
